The results in this text go back to ChEMBL document CHEMBL1148641, “Design and synthesis of novel sulfonamide-containing bradykinin hB2 receptor antagonists. 1. Synthesis and SAR of alpha,alpha-dimethylglycine sulfonamides” (J Med Chem, 2006).

Structures are written as SMILES.

Test [1] deals with T1, B2 bradykinin receptor (Homo sapiens, UniProt P30411).
T1 sequence (P30411 whole entry): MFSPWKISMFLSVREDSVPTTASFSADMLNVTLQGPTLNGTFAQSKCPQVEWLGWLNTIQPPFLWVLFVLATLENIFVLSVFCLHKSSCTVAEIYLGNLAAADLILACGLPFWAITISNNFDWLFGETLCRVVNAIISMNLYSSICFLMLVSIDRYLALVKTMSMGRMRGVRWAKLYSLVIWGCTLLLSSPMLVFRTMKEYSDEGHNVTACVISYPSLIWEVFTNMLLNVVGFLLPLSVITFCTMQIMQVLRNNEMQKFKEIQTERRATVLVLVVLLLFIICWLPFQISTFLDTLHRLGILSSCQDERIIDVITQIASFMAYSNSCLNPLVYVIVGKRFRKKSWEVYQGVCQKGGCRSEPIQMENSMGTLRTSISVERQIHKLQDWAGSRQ
In words: Displacement of [3H]BK from human B2 receptor transfected in CHO cells. Format: cell-based. The method in brief: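 Membranes from stably transfected CHO cells (100-150 µg/mL) incubated 60 min at room temperature with [³H]BK at 0.1-0.2 nM in TES buffer pH 7.4 with 1,10-phenanthroline, bacitracin and BSA, 1% DMSO final. Competitor 1 pM-10 µM; nonspecific binding with 1 µM BK. Filtration, scintillation counting; IC50 converted to pKi by Cheng-Prusoff.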
(Displacement assays read how much labelled ligand stays bound in the presence of the test substance.)

The target in test [2] is T1, B2 bradykinin receptor. In words: Activity at human B2 receptor transfected in CHO cells assessed as ability to antagonize BK-induced inositol-phosphate accumulation. Type of test: functional, cell-based. Particulars: read-out: pA2 (converted). The method in brief: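 Stably transfected CHO cells (1.8 × 10⁵/well) grown overnight at 37 °C, then labeled 24 h with [³H]myo-inositol (1 µCi/well). Antagonist preincubation 20 min at a nanomolar concentration, then BK 1 × 10^-11 to 1 × 10^-5 M for 40 min at 37 °C in LiCl-containing buffer, pH 7.4. IP1 radioactivity by liquid scintillation; pA₂ from EC50 concentration-ratios of sigmoidal fits.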

In test [3] the test system is Cavia porcellus. In words: Inhibition of BK-induced bronchoconstriction in guinea pig intratracheally administered at 300 nmol/kg for 210 min. Format: functional. Particulars: inhaled or nasal, 3.5 h. An outline of the steps:
(§1)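 Anesthetized guinea pigs given compound intratracheally at 300 nmol/kg. BK-induced bronchoconstriction and BK-induced hypotension followed over time after dosing.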

Test [4] deals with Cavia porcellus. The experiment in a line: Reduction in hypotensive effect in guinea pig intratracheally administered at 300 nmol/kg for 60 min. Format: functional. The arrangement: scale not given: the % may be the effect or the level left. The method in brief:
as §1

As usually defined, the Ki is a measure of affinity in units of concentration, obtained from inhibition or displacement. By inhibition in vivo is commonly meant the percentage by which the read-out fell short of the control. The molecule `Cc1cc(C)c2cccc(OCc3c(Cl)ccc(S(=O)(=O)NC(C)(C)C(=O)N4CCN(C(=O)[C@@H](N)CCCN(C)C)CC4)c3Cl)c2n1` showed a Ki in test [1] of 0.398 nM. In addition, the Kb in test [2] is 0.794 nM. In test [3], this molecule registered an inhibition in vivo at 0.3 µmol/kg of 80%. For the same molecule, the Activity in test [4] is 30%.
